Test results reported in PMC10888821 (bioRxiv, 2024).
Each block holds one compound with its values, some of them ahead of it. The star is where a group is joined. K(dnp) = lysine 2,4-dinitrophenyl (Nε-2,4-dinitrophenyl-lysine); Mca = COc1ccc2c(CC(=O)*)cc(=O)oc2c1

What was measured:
Sm20S β1 [1] = assay: Substrate hydrolysis by purified Sm20S, β1 substrates; type: biochemical, Schistosoma mansoni; details: between 16 and 250 μM substrate
Sm20S β5 subunit [2] = molecular target: T1, Sm20S β5 subunit (Schistosoma mansoni, UniProt A0A5K4F079); assay: Substrate hydrolysis by purified Sm20S, β5 substrates; type: biochemical
T1 sequence (A0A5K4F079 63-264): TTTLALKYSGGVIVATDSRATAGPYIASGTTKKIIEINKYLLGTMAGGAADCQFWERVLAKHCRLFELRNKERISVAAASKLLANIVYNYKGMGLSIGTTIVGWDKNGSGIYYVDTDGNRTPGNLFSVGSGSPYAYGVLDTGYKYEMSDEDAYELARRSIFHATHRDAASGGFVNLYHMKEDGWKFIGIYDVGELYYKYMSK
Summary of the method: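 Purified Sm20S (10 nM) was incubated with 2-fold serial dilutions of Ac-FNKL-amc or Suc-LLVY-amc. Hydrolysis was monitored at 24°C (ex/em 360/460 nm) and activity was compared as a function of substrate concentration. Technical triplicates.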

[3] = tested on: 20S proteasome β2 subunit of three Schistosoma species; assay: Proteasome inhibition in three Schistosoma species, β2 substrate; type: biochemical, S. mansoni, S. haematobium, S. japonicum
Summary of the method: (§1)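 Extracts of S. haematobium (0.625 μg/μL), S. japonicum and S. mansoni (1.25 μg/μL each) were enriched by ammonium sulfate precipitation. Proteasome amount was normalized by labelling with 2 μM Me4BodipyFL-Ahx3Leu3VS (37°C, 3 h) and in-gel fluorescence. Extracts were preincubated 1 h with test compound (0.125% DMSO vehicle), then mixed with an equal volume of 20 μM β1/β2 mca substrate or 40 μM Z-FNKL-amc. Buffer: 100 mM Tris pH 7.5, 50 μM E-64, 1 mM AEBSF, 2 μM pepstatin, 0.03% SDS. Triplicate wells at 24°C.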

[4] = tested on: 20S proteasome β5 subunit of three Schistosoma species; assay: Proteasome inhibition in three Schistosoma species, β5 substrate; type: biochemical, S. mansoni, S. haematobium, S. japonicum
Summary of the method: as §1

Sm20S β1 [5] = assay: Proteasome inhibition in enriched extract, β1 substrate, S. mansoni; type: biochemical; details: 1 μM
Summary of the method: as §1

Sh20S β1 = assay: Proteasome inhibition in enriched extract, β1 substrate, S. haematobium; type: biochemical; details: 1 μM
Summary of the method: as §1

Sj20S β1 = assay: Proteasome inhibition in enriched extract, β1 substrate, S. japonicum; type: biochemical; details: 1 μM
Summary of the method: as §1

Sm20S β5 subunit [6] = molecular target: T1, Sm20S β5 subunit; assay: Dose-response assay of purified Sm20S with Suc-LLVY-amc; type: biochemical; details: 500 nM inhibitor
Summary of the method: (§2)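 Purified Sm20S was obtained from adult S. mansoni worms by ammonium sulfate precipitation, gel filtration and DEAE anion exchange. It was preincubated 15 min with test compound (20 μM to 9 nM, or 740 nM to 0.3 nM), then given 10 μM substrate: Suc-LLVY-amc (β5), Z-LLE-amc (β1) or Z-LRR-amc (β2). Maximum velocity over 8 sequential readings (RFU/sec) was normalized to 0.1% DMSO. Technical triplicates.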

Sm20S β2 subunit [7] = molecular target: T2, Sm20S β2 subunit (Schistosoma mansoni, UniProt G4VSW3); assay: Dose-response assay of purified Sm20S with Z-LRR-amc; type: biochemical; details: read-out: inhibition of β2 subunit activity
T2 sequence (G4VSW3 39-281): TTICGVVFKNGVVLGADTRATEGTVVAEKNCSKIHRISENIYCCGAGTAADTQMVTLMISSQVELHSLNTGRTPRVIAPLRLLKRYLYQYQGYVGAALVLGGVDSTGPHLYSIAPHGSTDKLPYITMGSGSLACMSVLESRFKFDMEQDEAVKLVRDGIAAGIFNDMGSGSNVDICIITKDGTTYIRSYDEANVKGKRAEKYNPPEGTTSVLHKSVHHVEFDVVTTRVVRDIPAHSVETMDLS
T2 sequence (UPI0001A6248C 1-194 partner): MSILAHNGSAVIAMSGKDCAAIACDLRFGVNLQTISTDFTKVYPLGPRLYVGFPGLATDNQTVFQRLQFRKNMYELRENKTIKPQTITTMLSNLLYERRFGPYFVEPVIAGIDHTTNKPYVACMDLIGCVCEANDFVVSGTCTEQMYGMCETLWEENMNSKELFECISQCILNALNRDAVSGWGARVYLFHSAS
Summary of the method: as §2

Sm20S β1 subunit [8] = molecular target: T3, Sm20S β1 subunit (Schistosoma mansoni, UniProt G4V926); assay: Dose-response assay of purified Sm20S with Z-LLE-amc; type: biochemical
T3 sequence (G4V926 26-225): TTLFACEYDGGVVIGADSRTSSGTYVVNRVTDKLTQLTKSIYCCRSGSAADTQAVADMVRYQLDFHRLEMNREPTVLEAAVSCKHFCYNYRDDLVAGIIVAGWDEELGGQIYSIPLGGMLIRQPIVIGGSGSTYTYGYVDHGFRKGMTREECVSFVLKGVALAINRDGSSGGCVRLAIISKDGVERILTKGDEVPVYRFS
Summary of the method: as §2

Sm20S β1 subunit [9] = molecular target: T3, Sm20S β1 subunit; assay: Inhibition of single-step enriched Sm20S, β1 substrate; type: biochemical
Summary of the method: (§3)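 Sm20S was single-step enriched: worm lysate in Tris/E-64 pH 7.5, ammonium sulfate precipitation at 30 and 60% saturation, then 100 kDa concentration. Assay buffer contained pepstatin, E-64 and AEBSF. Substrates were mca-VDQMDGW-K(dnp)-NH2 (β1), mca-FnKRR-K(dnp)-NH2 (β2) and FNKL-amc (β5), tested across test compound concentrations. Reads were at ex/em 320/400 (mca) or 340/460 (amc). Technical triplicates.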

Sm20S β2 subunit [10] = molecular target: T2, Sm20S β2 subunit; assay: Inhibition of single-step enriched Sm20S, β2 substrate; type: biochemical
Summary of the method: as §3

Sm20S β5 subunit [11] = molecular target: T1, Sm20S β5 subunit; assay: Inhibition of single-step enriched Sm20S, β5 substrate; type: biochemical
Summary of the method: as §3

Sm20S β2 = assay: Sm20S pre-incubated with 10 μM inhibitor, assayed with mca-FnKRR-K; type: biochemical, Schistosoma mansoni; details: extended pre-incubation with 10 μM inhibitor
Summary of the method: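 Sm20S was pre-incubated with test compound, then assayed with mca-FnKRR-K(dnp) and Z-LRR-amc. Fluorescence was read at 24°C: ex/em 320/400 nm (mca) and 360/460 nm (amc). Technical triplicates.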

Sm20S β1 [12] = assay: Inhibition of Sm20S hydrolysis of mca-VDQMDGW-K; type: biochemical, Schistosoma mansoni
[13] = tested on: 20S proteasome of three Schistosoma species; assay: Cross-species inhibition profile of schistosome lysates; type: biochemical, S. mansoni, S. haematobium, S. japonicum; details: lysates pre-incubated with 500 nM
Summary of the method: as §1

[14] = tested on: 20S proteasome β1 subunit of three Schistosoma species; assay: Proteasome inhibition in three Schistosoma species, β1 substrate; type: biochemical, S. mansoni, S. haematobium, S. japonicum; details: 500 nM, single-step enriched 20S, across the three species
Summary of the method: as §1

[15] = 500 nM, single-step enriched 20S, across the three species

substrate concentration of maximal cleavage activity (Sm20S β5 subunit [2]): 25 µM
cleavage rate relative to Suc-LLVY-amc (Sm20S β5 subunit [2]; 25 μM substrate): ~ four-fold
Compound: Ac-FNKL-amc

inhibition of β5 subunit activity (Sm20S β5 subunit [6]): completely inactivated
inhibition at 0.5 µM (Sm20S β2 subunit [7]): ~35%
inhibition of β1 subunit activity (Sm20S β1 subunit [8]; 500 nM inhibitor, Z-LLE-amc): completely inactivated
IC50 (Sm20S β1 subunit [9]): 49.84 ± 0.24 nM
IC50 using the β2 substrate (Sm20S β2 subunit [10]; single-step enriched Sm20S, β2 substrate): did not inhibit
IC50 (Sm20S β5 subunit [11]): 18 ± 2.05 nM
Compound: CC(C)C[C@H](NC(=O)[C@H](Cc1ccccc1)NC(=O)c1cnccn1)B(O)O [BTZ, bortezomib]
effect on Sm20S β2 activity (Sm20S β2): only partially inhibited
inhibition of mca-VDQMDGW-K(dnp) hydrolysis by Sm20S (Sm20S β1 [12]): inhibited
cross-species subunit inhibition profile [13]: preferentially inhibited β1 and β5

inhibition of β5 subunit activity (Sm20S β5 subunit [6]): completely inhibited
inhibition at 0.5 µM (Sm20S β2 subunit [7]): ~40%
inhibition at 0.5 µM (Sm20S β1 subunit [8]; read-out: inhibition of β1 subunit activity): ~40%
IC50 for the β1 subunit (Sm20S β1 subunit [9]; single-step enriched Sm20S, β1 substrate): not inhibitory
IC50 (Sm20S β2 subunit [10]): 288 ± 90 nM
IC50 (Sm20S β5 subunit [11]): 2.5 ± 0.51 nM
Compound: CC(C)C[C@H](NC(=O)[C@H](CCc1ccccc1)NC(=O)CN1CCOCC1)C(=O)N[C@@H](Cc1ccccc1)C(=O)N[C@@H](CC(C)C)C(=O)[C@@]1(C)CO1 [CFZ, carfilzomib]
effect on Sm20S β2 activity (Sm20S β2): inactivated
cross-species subunit inhibition profile [13]: inhibited β5 and β2 more than β1

Continued, compound first:

Compound: mca-VDQMDGW-K(dnp)-NH2 (Mca-VDQMDGW-{K(dnp)-NH2}) [VDQMD*GW]
cleavage efficiency relative to LLE-amc (Sm20S β1 [1]): ~ 2 fold

Compound: CCCCCC(=O)N[C@@H](Cc1c[nH]c2ccccc12)C(=O)N[C@@H](Cc1c[nH]c2ccccc12)C(=O)N[C@@H](Cc1ccccc1)C(=O)[C@@]1(C)CO1 [carmaphycin-17]
inhibition of β2 subunits ([3]; 1 μM, three species): ~ 60%
inhibition of β5 subunits ([4]; 1 μM, three species): complete inhibition
decrease of Sm20S β1 activity (Sm20S β1 [5]): 20%
decrease of Sh20S β1 activity (Sh20S β1): 20%
reduction of Sj20S β1 activity (Sj20S β1): 47%

Compound: C[C@@]12OC(=O)[C@]1([C@@H](O)[C@@H]1C=CCCC1)NC(=O)[C@@H]2CCCl [MZB, marizomib]
reduction of β1 activity [14]: 61 to 34%
reduction of β2 activity [3, 15]: 66 to 48%
reduction of β5 activity [4, 15]: complete inactivation
